Activity calls are given as the source filed them. No cut-off for these calls is given here.
Key:
[1] = test system: SH-SY5Y; test: Neuroprotective activity against t-BuOOH-induced oxidative stress in human SH-SY5Y cells assessed as inhibition ROS accumulation pre-incubated for 24 hrs before t-BuOOH challnge for 30 mins by DCFH-DA probe based fluorescence assay; format: functional, cell-based
Summary of the method: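 SH-SY5Y cells; test agents at 1–0.01 µM, oxidative stress induced by tert-butyl hydroperoxide; intracellular ROS read by DCFH-DA fluorescence; at least three independent experiments in sextuplicate; EC50 derived.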

[2] = test system: PC-12; test: Cytotoxicity against rat undifferentiated PC12 cells at 0.5 to 50 uM after 72 hrs by MTT assay; format: cell-based; settings: pc-12, 72 h
[3] = Permeability of compound at 100 ug/ml after 10 hrs by PAMPA assay; format: ADME; settings: read-out: permeability
[4] = test system: PC-12; test: Induction of rat PC12 cell proliferation at 10 uM after 72 hrs by microscopic analysis; format: functional, cell-based
Summary of the method: (§1)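 Undifferentiated PC12 cells cultured 72 h with compound at 0.5–50 µM (images at 10 µM) or with NGF 50 ng/ml, then examined under a digital microscope.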

[5] = test system: PC-12; test: Induction of rat PC12 cell proliferation at 0.5 to 50 uM after 72 hrs by microscopic analysis; format: functional, cell-based; summary of the method: as §1
[6] = test system: Mus musculus; test: Toxicity in C57BL/6 mouse assessed as effect on water intake at 677 to 2000 mg/kg, ig measured continuously during first 4 hrs, intermittently for following 24 hrs and occasionally thereafter for 14 consecutive days; format: organism-based; settings: in vivo, po
[7] = test system: Mus musculus; test: Toxicity in C57BL/6 mouse assessed as abnormal behavior at 677 to 2000 mg/kg, ig measured continuously during first 4 hrs, intermittently for following 24 hrs and occasionally thereafter for 14 consecutive days; format: organism-based; settings: in vivo, po
Summary of the method: (§2)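 Adult C57BL/6 mice, 12 weeks old, given single intragastric doses of 0, 677, 1333 or 2000 mg/kg (n = 6 per dose, 3 male and 3 female). Abnormal behaviour and deaths observed continuously for the first 4 h, intermittently over the next 24 h, then occasionally for 14 days to catch delayed effects.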

[8] = test system: Mus musculus; test: Toxicity in C57BL/6 mouse assessed as macroscopic abnormalities of heart at 677 to 2000 mg/kg, ig after 14 consecutive days; format: organism-based; settings: in vivo, po
[9] = test system: Mus musculus; test: Induction of cell proliferation in C57BL/6 mouse hippocampal neurons in CA3 region assessed as BrdU-incorporation at 30 mg/kg, po administered via gavage for 7 days by immunohistochemical analysis (reference value: 1.5%); format: functional
Summary of the method: (§3)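 C57BL/6 mice, 12 weeks old, n = 6, individually housed beforehand without wheels. Compound gavaged 30 mg/kg/day for 7 days with daily IP BrdU 50 mg/kg; BrdU+ cells counted by immunohistochemistry per hippocampal volume; two-way ANOVA.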

[10] = test system: Mus musculus; test: Induction of cell proliferation in C57BL/6 mouse hippocampal neurons in DG region assessed as BrdU-incorporation at 0.5 uL/hr, icv for 7 days by immunohistochemical analysis (reference value: 7.8%); format: functional
[11] = test system: Mus musculus; test: Toxicity in C57BL/6 mouse assessed as mortality at 677 to 2000 mg/kg, ig measured continuously during first 4 hrs, intermittently for following 24 hrs and occasionally thereafter for 14 consecutive days; format: organism-based; settings: in vivo, po; summary of the method: as §2
[12] = test system: Mus musculus; test: Toxicity in C57BL/6 mouse assessed as histological abnormalities of brain at 2000 mg/kg, ig after 14 consecutive days by hematoxylin/eosin dye-based microscopic analysis; format: organism-based; settings: in vivo, po, 336 h
Summary of the method: (§4)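 Adult C57BL/6 mice, 12 weeks old, single intragastric doses of 0, 677, 1333 or 2000 mg/kg (n = 6 per dose, 3 male/3 female); behaviour and mortality observed over 14 days; liver, heart, lung and brain examined by HE staining at 2000 mg/kg.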

[13] = Half life in Sprague-Dawley rat liver microsomes at 100 uM up to 180 mins by HPLC-UV analysis; settings: microsomes
[14] = test system: Mus musculus; test: Induction of cell proliferation in C57BL/6 mouse hippocampal neurons in CA3 region assessed as BrdU-incorporation at 0.5 uL/hr, icv for 7 days by immunohistochemical analysis (reference value: 1.4%); format: functional
[15] = test system: Mus musculus; test: Induction of cell proliferation in C57BL/6 mouse hippocampal neurons in DG region assessed as BrdU-incorporation at 30 mg/kg, po administered via gavage for 7 days by immunohistochemical analysis (reference value: 2.2%); format: functional; summary of the method: as §3
[16] = test system: Mus musculus; test: Toxicity in C57BL/6 mouse assessed as histological abnormalities of lung at 2000 mg/kg, ig after 14 consecutive days by hematoxylin/eosin dye-based microscopic analysis; format: organism-based; settings: in vivo, po, 336 h; summary of the method: as §4
[17] = test system: Mus musculus; test: Toxicity in C57BL/6 mouse assessed as macroscopic abnormalities of kidney at 677 to 2000 mg/kg, ig after 14 consecutive days; format: organism-based; settings: in vivo, po
[18] = test system: Mus musculus; test: Toxicity in C57BL/6 mouse assessed as macroscopic abnormalities of spleen at 677 to 2000 mg/kg, ig after 14 consecutive days; format: organism-based; settings: in vivo, po
[19] = test system: Mus musculus; test: Toxicity in C57BL/6 mouse assessed as effect on body weight at 677 to 2000 mg/kg, ig measured continuously during first 4 hrs, intermittently for following 24 hrs and occasionally thereafter for 14 consecutive days; format: organism-based; settings: in vivo, po
[20] = test system: Mus musculus; test: Toxicity in C57BL/6 mouse assessed as effect on food intake at 677 to 2000 mg/kg, ig measured continuously during first 4 hrs, intermittently for following 24 hrs and occasionally thereafter for 14 consecutive days; format: organism-based; settings: in vivo, po
[21] = test system: Mus musculus; test: Induction of cell proliferation in C57BL/6 mouse hippocampal neurons in CA1 region assessed as BrdU-incorporation at 0.5 uL/hr, icv for 7 days by immunohistochemical analysis (reference value: 3.2%); format: functional
[22] = test system: Mus musculus; test: Toxicity in C57BL/6 mouse assessed as macroscopic abnormalities of lung at 677 to 2000 mg/kg, ig after 14 consecutive days; format: organism-based; settings: in vivo, po, 336 h
[23] = test system: Mus musculus; test: Induction of cell proliferation in C57BL/6 mouse hippocampal neurons in CA2 region assessed as BrdU-incorporation at 30 mg/kg, po administered via gavage for 7 days by immunohistochemical analysis (reference value: 2.4%); format: functional; summary of the method: as §3
[24] = Metabolic stability in Sprague-Dawley rat liver microsomes assessed as metabolic rate constant at 100 uM up to 180 mins by HPLC-UV analysis; settings: 3 h
[25] = test system: Mus musculus; test: Toxicity in C57BL/6 mouse assessed as macroscopic abnormalities of liver at 677 to 2000 mg/kg, ig after 14 consecutive days; format: organism-based; settings: in vivo, po
[26] = test system: Mus musculus; test: Toxicity in C57BL/6 mouse assessed as macroscopic abnormalities of intestine at 677 to 2000 mg/kg, ig after 14 consecutive days; format: organism-based; settings: in vivo, po
[27] = test system: Mus musculus; test: Toxicity in C57BL/6 mouse assessed as histological abnormalities of liver at 2000 mg/kg, ig after 14 consecutive days by hematoxylin/eosin dye-based microscopic analysis; format: organism-based; settings: in vivo, po, 336 h; summary of the method: as §4
[28] = test system: Mus musculus; test: Induction of cell proliferation in C57BL/6 mouse hippocampal neurons in CA1 region assessed as BrdU-incorporation at 30 mg/kg, po administered via gavage for 7 days by immunohistochemical analysis (reference value: 2.3%); format: functional; summary of the method: as §3
[29] = test system: Mus musculus; test: Toxicity in C57BL/6 mouse assessed as histological abnormalities of heart at 2000 mg/kg, ig after 14 consecutive days by hematoxylin/eosin dye-based microscopic analysis; format: organism-based; settings: in vivo, po; summary of the method: as §4
[30] = test system: Mus musculus; test: Toxicity in C57BL/6 mouse assessed as macroscopic abnormalities of stomach at 677 to 2000 mg/kg, ig after 14 consecutive days; format: organism-based; settings: in vivo, po
[31] = test system: Mus musculus; test: Induction of cell proliferation in C57BL/6 mouse hippocampal neurons in CA2 region assessed as BrdU-incorporation at 0.5 uL/hr, icv for 7 days by immunohistochemical analysis (reference value: 2.4%); format: functional

With Oc1c(Cl)cc(Cl)c2ccc(-c3cc4cc5c(cc4[nH]3)OCO5)nc12 the EC50 [1] was 0.33 µM, the Activity [2] was “Non-Toxic” and the Papp at 10 h, 100 ug/ml [3] was 4.9 ×10⁻⁶ cm/s.
For Oc1cccc2ccc(-c3cc4ccc5c(c4[nH]3)OCO5)nc12, the Activity [4] was “Active” and the Activity [5] was “Active”.
For COc1cc2cc(-c3ccc4c(Cl)cc(Cl)c(O)c4n3)[nH]c2cc1OC, the Activity [2] was “Toxic” and the Papp at 10 h, 100 ug/ml [3] was 3.9 ×10⁻⁶ cm/s.
With Oc1ccc(-c2cc3ccccc3[nH]2)c2cccnc12 the Activity [2] was “Toxic” and the Papp at 10 h, 100 ug/ml [3] was 12.8 ×10⁻⁶ cm/s.
In the case of Oc1c(Cl)cc(Cl)c2ccc(-c3cc4cc(F)ccc4[nH]3)nc12, the Activity [5] is reported as “inactive” and the Papp at 10 h, 100 ug/ml [3] is reported as 5.3 ×10⁻⁶ cm/s.
For Oc1ccc2[nH]c(-c3ccc4cccc(O)c4n3)cc2c1, the Activity [2] was “Toxic” and the Papp at 10 h, 100 ug/ml [3] was 14.8 ×10⁻⁶ cm/s.
In the case of Oc1ccc2[nH]c(-c3ccc(O)c4ncccc34)cc2c1, the Activity [2] is reported as “Toxic” and the Papp at 10 h, 100 ug/ml [3] is reported as 9.1 ×10⁻⁶ cm/s.
In the case of Oc1cccc2ccc(-c3cc4cc(Cl)ccc4[nH]3)nc12, the Activity [2] is reported as “Toxic” and the Papp at 10 h, 100 ug/ml [3] is reported as 9.8 ×10⁻⁶ cm/s.
In the case of Oc1c(Cl)cc(Cl)c2ccc(-c3cc4cc(Cl)ccc4[nH]3)nc12, the EC50 [1] is reported as 0.82 µM, the Activity [2] is reported as “Non-Toxic” and the Papp at 10 h, 100 ug/ml [3] is reported as 5.6 ×10⁻⁶ cm/s.
CN(C)CCCN1c2ccccc2Sc2ccc(Cl)cc21 [CHLORPROMAZINE] gave a Papp at 10 h, 100 ug/ml [3] of 5.9 ×10⁻⁶ cm/s.
For Oc1ccc2[nH]c(-c3cc(Cl)c(O)c4ncccc34)cc2c1, the Activity [2] was “Toxic” and the Papp at 10 h, 100 ug/ml [3] was 6.8 ×10⁻⁶ cm/s.
In the case of Cl.Oc1cccc2ccc(-c3cc4ccc5c(c4[nH]3)OCO5)nc12, the Activity [6] is reported as “Non-Toxic”, the Activity [7] is reported as “Non-Toxic” and the Activity [8] is reported as “Non-Toxic”. For the same molecule, the Activity [9] was 3.9%, the Activity [10] was 43.6% and the Activity [11] was “Non-Toxic”. The Activity [12] was “Non-Toxic”, the half-life at 3 h, 100 µM [13] was 58.6 min and the Activity [14] was 49.3%. For the same molecule, the Activity [15] was 7.6%, the Activity [16] was “Non-Toxic” and the Activity [17] was “Non-Toxic”. For the same molecule, the Activity [18] was “Non-Toxic”, the Activity [19] was “Non-Toxic” and the Activity [20] was “Non-Toxic”. For the same molecule, the Activity [21] was 61.9%, the Activity [22] was “Non-Toxic” and the Activity [23] was 7.5%. The K [24] was 0.01183 min⁻¹, the Activity [25] was “Non-Toxic” and the Activity [26] was “Non-Toxic”. For the same molecule, the Activity [27] was “Non-Toxic”, the Activity [28] was 8% and the Activity [29] was “Non-Toxic”. For the same molecule, the Activity [30] was “Non-Toxic” and the Activity [31] was 56.1%.
